According to ChEMBL document CHEMBL3286243, “Polyhydroxyanthraquinones as quorum sensing inhibitors from the guttates of Penicillium restrictum and their analysis by desorption electrospray ionization mass spectrometry” (J Nat Prod, 2014):
Positions of bridges follow the written chain, without caps; N, C: chain ends. Residues, ends and D or L forms follow the SMILES beside them.

Biological target: T1, Accessory gene regulator protein A (Staphylococcus aureus) (UniProt P0A0I7)
T1 sequence (whole entry): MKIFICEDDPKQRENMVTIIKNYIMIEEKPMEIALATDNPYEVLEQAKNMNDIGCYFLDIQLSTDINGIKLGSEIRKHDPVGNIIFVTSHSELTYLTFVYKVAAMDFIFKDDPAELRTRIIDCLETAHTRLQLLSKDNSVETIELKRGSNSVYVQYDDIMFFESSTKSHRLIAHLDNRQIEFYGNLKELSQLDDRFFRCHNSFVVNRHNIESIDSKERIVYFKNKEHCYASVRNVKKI
Test: Inhibition of AGR quorum sensing system-mediated delta toxin production in methicillin-resistant Staphylococcus aureus AH2759 incubated for 15 hrs by Western blotting analysis
Procedure, shortened: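 Cultures from the agr P3-lux plate were pooled and filtered (0.22 μm). Medium (2.5 μL) was run on 15% SDS-PAGE and transferred to PVDF. Blots were blocked overnight at 4 °C in milk/BSA in TBST, then probed 1 h at rt with rabbit anti-delta toxin (1:2000) and HRP anti-rabbit (1:10 000). Detection was chemiluminescence on X-ray film. AIP-2-treated cultures were included.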

Compound: O=C1c2cc(O)cc(O)c2C(=O)c2c(O)cc(CO)cc21
- inhibition: Dose-dependent effect

Compound: CC(=O)C(O)c1cc(O)c2c(c1)C(=O)c1cc(O)cc(O)c1C2=O (centres undefined)
- inhibition: Dose-dependent effect

Compound: CC(C)C[C@@H]1NC(=O)[C@H](CO)NC(=O)[C@H](CO)NC(=O)[C@@H](NC(=O)[C@H](C)NC(=O)[C@H](CC(N)=O)NC(=O)[C@@H](NC(=O)CN)C(C)C)CSC(=O)[C@H](Cc2ccccc2)NC1=O (H-GVNACSSLF; thioester 5-C)
- inhibition: Dose-dependent effect

Compound: O=C(O)c1cc(O)c2c(c1)C(=O)c1cc(O)c(O)c(O)c1C2=O
- inhibition: Dose-dependent effect
